In the library only some 3.5% were active in any assay of this set; here they are far more common.
MrgX1 agonist = agonists of human MrgX1 receptor, primary screen, HEK293 cells, Fluo-4 calcium flux; Mas-related G-protein coupled receptor member X1 (Homo sapiens), Q96LB2; Fluo-4 calcium fluorescence, agonist mode; active compounds read high; B-score at 10 µM; hit rate 0.44% among 310,000; AID 588627, 2011;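 active = calcium response B-score plate-corrected fluorescence ratio at least 3 library SD, with starting fluorescence B-score inside 5 SD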
Target sequence (Q96LB2 whole entry, looked up): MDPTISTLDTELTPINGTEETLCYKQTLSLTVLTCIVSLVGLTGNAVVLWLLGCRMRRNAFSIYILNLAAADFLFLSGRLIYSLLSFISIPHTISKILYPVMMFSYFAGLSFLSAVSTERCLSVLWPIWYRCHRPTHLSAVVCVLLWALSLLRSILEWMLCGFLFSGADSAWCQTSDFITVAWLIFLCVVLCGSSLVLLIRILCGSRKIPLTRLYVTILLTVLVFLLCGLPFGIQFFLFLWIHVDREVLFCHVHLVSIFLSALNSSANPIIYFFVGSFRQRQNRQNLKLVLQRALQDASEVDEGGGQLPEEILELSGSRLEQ
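Assay system: stable human MrgX1 HEK293 cell line. Quantity: 15,000 cells per well. Schedule: cells plated overnight, dye loaded 0.5 h 37 °C, 0.5 h room temperature. Detection: Fluo-4 NW calcium-flux fluorescence, kinetic read. Read-out basis: peak-minus-minimum fluorescence over baseline, converted to B scores. Control set: positive and negative control wells on each plate.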
RGS4 act = RGS4 potentiators or activators, primary screen, cell-based, HEK293 M3R inducible RGS4, calcium flux; hit rate 0.92% among 310,000; B-score at 10 µM; carbachol calcium flux Fluo4; active compounds read low;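 active = B-score of the integrated calcium signal more than 4 SD below the library mean, with starting fluorescence not abnormally high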;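 also: negative B-score means reduced calcium response which marks RGS4 activation or potentiation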
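Assay system: HEK293 FlpIn-TREx cells, stable M3R, doxycycline-inducible RGS4 / Probe or stimulus: carbachol, ECmax concentration / Times: overnight RGS4 induction, 30 min dye load 37 °C, 20 min compound RT / Signal: kinetic calcium fluorescence imaging with Fluo4-AM dye, 2 µM / Measure: Agonist-evoked peak-minus-minimum fluorescence over baseline, integrated ratio, B score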
RGS4 block = RGS4 inhibitors, primary screen, cell-based, HEK293 M3R inducible RGS4, calcium flux. hit rate 0.45% among 310,000. Fluo-4 calcium flux; active compounds read high; triggered by carbachol at its EC20. B-score at 10 µM. AID 463165, 2010;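 active = B-score, a plate-corrected calcium signal, over three deviations above library mean, with baseline fluorescence within five deviations of library mean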;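 also: RGS4 expression induced by doxycycline in cells with stable M3 receptor; B-score is computed from the integrated fluorescence ratio over baseline after carbachol; higher B-score means a larger calcium signal and so more RGS4 inhibition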
Target sequence (P49798 whole entry, looked up): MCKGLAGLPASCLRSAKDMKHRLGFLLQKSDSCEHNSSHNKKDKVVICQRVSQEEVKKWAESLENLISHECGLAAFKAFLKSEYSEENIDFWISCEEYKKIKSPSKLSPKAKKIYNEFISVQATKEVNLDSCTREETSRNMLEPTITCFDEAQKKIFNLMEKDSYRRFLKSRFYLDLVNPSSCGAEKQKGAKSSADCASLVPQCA
MrgX1 antag = antagonists of human MrgX1 receptor, primary screen, HEK293 cells, Fluo-4 calcium flux; Mas-related G-protein coupled receptor member X1 (Homo sapiens), Q96LB2; BAM8-22 antagonism; active compounds read low; B-score at 10 µM; hit rate 1.3% among 310,000;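 active = calcium-response B-score plate-corrected more than 3 library SD below zero, starting fluorescence within 5 deviations, no agonist response on first addition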;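 also: peak minus trough fluorescence over baseline after final BAM8-22 challenge near maximal dose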
MrgX1 PAM = positive allosteric modulators of MrgX1, primary screen, HEK293 cells, Fluo-4 calcium flux | hit rate 0.63% among 310,000 | Mas-related G-protein coupled receptor member X1 (Homo sapiens), Q96LB2 | B-score at 10 µM | FDSS; active compounds read high;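 active = plate-corrected calcium response at least 3 library SD above typical, normal starting fluorescence, not activating the receptor alone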;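 also: compound read alongside a low EC10 to EC30 dose of BAM8-22 agonist; peak minus trough fluorescence over baseline measured at the second addition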
MrgX1 PAM conf = MrgX1 positive allosteric modulators, duplicate retest, confirmation, HEK293 cells, Fluo-4 calcium flux | shares compounds with MrgX1 PAM | Fluo-4 calcium fluorescence, FDSS | activation (ratio percentage), % at 10 µM | hit rate 13% among 1,200 | AID 602413, 2012;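 active = ratio at least 3 SD above the weak peptide control, stable starting fluorescence, no direct agonism earlier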;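 also: compound followed by low BAM8-22 agonist challenge near EC20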
HEK293 Ca flux = nonspecific calcium signal in parental HEK293, confirmation, counter-screen for MrgX1 antagonist project, parental HEK293 cells, Fluo-4 calcium flux; shares compounds with MrgX1 antag; hit rate 2% among 4,000; Fluo-4 calcium fluorescence, FDSS; AID 624111, 2012; fluorescence ratio F(max-min)/F0 at 10 µM;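 active = duplicate-averaged calcium fluorescence ratio at least three times the standard deviation of buffer wells, a nonspecific response in parental cells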
HEK293 Ca counter = calcium response in parental HEK293 cells, primary screen, counter-screen for MrgX1 allosteric activator project, cell-based, Fluo-4 calcium flux, duplicate; shares compounds with MrgX1 antag; Fluo-4 fluorescence ratio; active compounds read high; fluorescence ratio F(max-min)/F0 at 10 µM; hit rate 0.4% among 4,000; AID 624114, 2012;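 active = calcium fluorescence ratio, averaged over duplicates, at least 3 SD of the buffer-well ratio, meaning a nonspecific response in receptor-free cells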;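 also: untransfected parental HEK293 lacking MrgX1 used as counterscreen for MrgX1 allosteric activators; fluorescence change taken during the second addition on a kinetic imager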
HEK293 Ca cntr2 = calcium response in parental HEK293 cells, primary screen, counter-screen for MrgX1 agonist project, cell-based, Fluo-4 calcium flux, duplicate, agonist mode. fluorescence ratio F(max-min)/F0 at 10 µM. shares compounds with MrgX1 antag. AID 624115, 2012. hit rate 8.7% among 4,000. Fluo-4 calcium fluorescence (FDSS); active compounds read high;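 active = calcium fluorescence ratio at least three times the spread of buffer wells, meaning a non-specific response in parental cells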
Active calls of the source: *; i = inactive; . = no result shown.

SMILES	MrgX1 agonist	RGS4 act	RGS4 block	MrgX1 antag	MrgX1 PAM	MrgX1 PAM conf	HEK293 Ca flux	HEK293 Ca counter	HEK293 Ca cntr2
COc1cc(C(=O)NCCNc2nc3ccc(C)cc3cc2C#N)cc(OC)c1OC	i	i	i	i	i	.	.	.	.
COc1ccc(C(=O)Nc2scc(-c3ccc(Cl)cc3Cl)c2C(N)=O)cc1	i	i	i	i	27*	20%*	i	i	i
Nc1nc(CSc2nc3ccccc3s2)nc(N2CCCCC2)n1	i	i	i	i	i	.	.	.	.
Cc1cccc(NC(=O)c2ccccn2)c1C	i	i	i	i	i	.	.	.	.
COc1ccccc1C(=O)Nc1c(C(=O)N(CCN(C)C)Cc2ccco2)oc2ccccc12	i	i	i	i	i	.	.	.	.
Cc1ccc(CN2CCN(C3CCOCC3)CC2CCO)cc1 (stereo not given)	i	i	i	i	8.9*	i	i	i	i
CN1c2ccccc2Oc2nnc(N3CCN(Cc4ccccc4)CC3)cc21	i	i	i	i	12*	i	i	i	i
CC(=O)c1nnn(-c2nc(N)nc(N(c3ccccc3)c3ccccc3)n2)c1C	i	i	i	i	13*	16%*	i	i	i
Cc1ccc(C(=O)N/N=C/c2ccc(OC(=O)c3ccccc3Cl)cc2)cn1	i	i	i	i	i	.	.	.	.
N#Cc1ccccc1OCC(=O)NC(=O)NCc1ccco1	i	i	i	i	i	.	.	.	.
CCN(CCN(C)C)C(=O)c1ccc2c(c1NCCO)C(=O)c1ccccc1C2=O	i	i	i	i	i	.	.	.	.
Cc1ccc(S(=O)(=O)c2nnn(-c3cccc(F)c3)c2N)cc1	i	i	i	i	8.9*	i	i	i	i
N=c1c2c(-c3ccccc3)c(-c3ccccc3)n(Cc3ccco3)c2ncn1CCCn1ccnc1	i	i	i	i	i	.	.	.	.
CC1CCCCC1Nc1nc2ccc(Cl)cc2n2cnnc12 (stereo not given)	i	i	i	i	9.2*	i	i	i	i
COc1ccc(-c2oc3ccccc3c2C(=O)Oc2ccccc2)cc1	i	i	i	i	8.7*	i	i	i	68*
Cc1ccccc1Nc1nc(N)nc(CSc2nc3ccccc3s2)n1	i	i	i	i	8.8*	i	i	i	i
O=C(Nc1ccc(F)cc1)C(=O)C1C(=O)Nc2ccccc21 (stereo not given)	i	i	i	i	6.6*	i	i	i	i
O=C(Nc1nc2ccc(F)cc2s1)c1cccs1	i	i	i	i	9.3*	i	i	i	i
CN1C(=O)/C(=C/c2ccc(OCc3ccc(F)cc3)cc2)N(C)C1=S	i	i	i	i	i	.	.	.	.
O=C(c1cc2cc(F)ccc2[nH]1)N1CCCC(Nc2ccc(F)cc2)C1 (stereo not given)	i	i	i	i	13*	i	i	i	i
CCCCN1CC[C@H]2C=CC[C@@H](C(=O)Nc3ccc(Cl)cc3Cl)[C@H]2C1=O	i	i	i	i	6.9*	i	i	i	i
Cc1c(C)c2c(C)nn(-c3ccccc3)c2[nH]c1=O	i	i	i	i	i	.	.	.	.
CCOC(=O)Cc1csc(NC(=O)CSc2nc3cccnc3n2CC)n1	i	i	i	i	7.3*	i	i	i	i
O=C(NC(=S)Nc1ccccc1Cl)c1ccco1	i	i	i	i	i	.	.	.	.
COc1ccc2c(c1)CCCN2S(=O)(=O)c1ccc(Cl)cc1	i	i	i	i	i	.	.	.	.
SMILES	MrgX1 agonist	RGS4 act	RGS4 block	MrgX1 antag	MrgX1 PAM	MrgX1 PAM conf	HEK293 Ca flux	HEK293 Ca counter	HEK293 Ca cntr2
CCCn1c(SCC(N)=O)nc2c(c1=O)C1(CCCC1)Cc1ccccc1-2	i	i	i	i	i	.	.	.	.
COc1ccc(/C=C2\SC(=S)N(CCCC(=O)Nc3ccccc3C(=O)O)C2=O)cc1OC	i	i	i	i	22*	i	i	i	53*
CC(C)Sc1nc(N)nc(-c2cccs2)c1C#N	i	i	i	i	9.1*	i	i	i	i
CC(C)(C)OC(=O)NCc1ccc(CNC(=O)c2[nH]cnc2C(=O)NCC(=O)OCc2ccccc2)cc1	i	i	i	i	i	.	.	.	.
CC(C)(C)C(=O)N1CCN(C(=O)c2ccco2)CC1	i	i	i	i	i	.	.	.	.
O=C(Nc1ccc(-c2nc3ccccc3[nH]2)cc1)c1cccc(N2C(=O)CCC2=O)c1	i	i	i	i	i	.	.	.	.
CC1CCC(=C(C#N)C(=O)Nc2cccc(Cl)c2)CC1 (stereo not given)	i	i	i	i	i	.	.	.	.
CC(=O)N1c2ccc(S(=O)(=O)N(C)Cc3ccccc3)cc2CC1C (stereo not given)	i	i	i	i	7.2*	i	i	i	i
COc1cccc(-n2c(SCC(N)=O)nnc2-c2c[nH]c3ccccc23)c1	i	i	i	i	6.9*	i	i	i	i
CC(=O)N(CCc1ccccc1)Cc1cc2ccc(C)c(C)c2[nH]c1=O	i	i	i	i	8.6*	2.4%*	i	i	i
Cc1ccc(NC(=S)NNC(=O)CSc2nc3ccccc3c(=O)n2-c2ccc(C)cc2)cc1	i	i	i	i	21*	i	i	i	i

Screens deposited in PubChem BioAssay by Johns Hopkins Ion Channel Center.
